Test results published in the RNAGym collection of RNA variant scans (doi:10.1126/science.aae0568).
Variants at the floor of the assay were thinned out.

B1: tRNA (parent)
chain: GUUCCGUUGGCGUAAUGGUAACGCGUCUCCCUCCUAAGGAGAAGACUGCGGGUUCGAGUCCCGUACGGAACG

Variants of: B1
Test: yeast fitness relative to wild type (ratio to wild type); higher = fitter; tRNA-Arg(CCU), competitive growth, 37 C, YPD
How it was run: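 For this measurement, the tRNA-Arg(CCU) gene was varied by chemical synthesis at a 3% per-site mutation rate across 69 sites, and each variant was placed at the native genomic locus in Saccharomyces cerevisiae. The pooled strains went through a 24-hour competition in YPD at 37°C in six parallel replicates, with amplicons from start and end populations read by 100-nucleotide paired-end sequencing. Darwinian fitness relative to wild type followed from the change in each genotype's frequency. Genotypes needed ≥ 100 starting reads, and estimates < 0.5 were set to 0.5.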

Variant	yeast fitness
C49U U64A	0.753
C49U U64C	0.921
G52C C61G	≤ 0.5
G50A C55G C62A	0.654
G50A A65U	0.703
G50U C61A	≤ 0.5
G51C A57G C61U A65C	≤ 0.5
G51U A57G	0.642
U53C A65U C66U	≤ 0.5
U53C C60U A69C	0.57
U53C A57G C66U	≤ 0.5
U53C A57U U59A C66U	0.535
C49G C61A	0.808
C49G C61U	0.719
G51A C55U	0.633
C49U C55U G58A	≤ 0.5
G52A U59A	0.666
G50A C66U A69C	0.531
G52C G68C	0.639
G52C A69U A70U	≤ 0.5
G50C G63A	0.773
G50A C62U G63A	≤ 0.5
G51A G68C	0.671
C49G G56C A70U	0.55

Variant	yeast fitness
G52C G63A A69G	≤ 0.5
G50C U53C C55U	0.528
C49U G68C A69U	0.569
C49G G63A C66U	0.524
G50A C60G U64G	0.521
G52C C66U	0.547
G52U	0.785
G52A	0.696
G52C	0.635
C49G G56A	0.838
G51C U54C A57G	≤ 0.5
U53C G58A	1.02
G51A G63C	0.693
G51A G63A	0.739
C49U A65G	0.942
G52A C61U	0.886
C49U C55U C61U	0.559
G50C C61G A70C	≤ 0.5
C49U U59A A65U	≤ 0.5
G50A C61G	0.737
C49U G67U A69C	0.542
C49G G67C	0.84
G51C C62G G68A	0.715
G51C C55U	≤ 0.5

Variant	yeast fitness
C49U G51C U64C G68A	≤ 0.5
G51A C62G	0.621
G51A C62A	0.561
G51A C62U	0.763
C49G C66G G67C	0.569
C49U C66U	0.968
C49U C66G	0.752
C49U C66A	0.815
C49U A70U	1
G52A A70C	0.675
C49U C55A C66U	0.514
G52A G58A	0.69
G51C G63A	0.611
G51A A70U	0.935
G52C G56A C62U	0.653
G52A A69U	0.853
G50C G51A C55U	0.549
G50C U54C C62G	0.622
C49U A69C	1.01
G50C A57U	0.63
C49G G50A U59G	≤ 0.5
G50C U53A A57U A65U	0.57
C49U G51C	0.756
C49U G51A	0.737

Variant	yeast fitness
G51C G67A	0.572
G51C G67U	0.504
G51A U53A A69C	≤ 0.5
C49G C60G	0.64
G50C C66A	0.657
G50C C66U	0.596
G50C C60A	≤ 0.5
G50A U54A	0.705
G51A C55U A65U	≤ 0.5
G50C G51C G56A	0.602
G50A C62A C66G	≤ 0.5
U53C A69U	0.997
C49U U59G	0.904
C49U U59A	0.852
G50C G52C	0.562
C49G U54G A69U	≤ 0.5
G51A U59A	0.696
G52A A57G G58A A70U	≤ 0.5
U53C U59A	0.731
C49U C55A C62U	0.699
G52A U59A A69C A70C	0.609
C49U G51A A69C	0.61
U53A G67C	0.664
C49U C62G G68C	0.536

Variant	yeast fitness
G50A G56A A69C	0.706
G52C A57U	0.514
G51U U53A	0.657
C49U G68C	0.801
G50A G52A	0.688
G50C C61U C62U A69U	≤ 0.5
G50U U59G	0.796
G51U	0.843
G51C	0.612
G51A	0.917
G51C U54C C66U	≤ 0.5
C49U A65U A70U	0.657
G50C C62U	0.963
G50C C62G	0.965
G52A G56C A65U	≤ 0.5
G52C G67C	0.555
G51A A69U	0.738
G51C A57G	0.52
G51C A57C	0.551
G51C A57U	0.691
U53C A57C C66U	≤ 0.5
C49U A57U G67C	≤ 0.5
G50A C66A	0.516
G50A C66U	0.783

Variant	yeast fitness
G50C G58C	0.722
C49U C60G	0.609
C49U C60A	0.668
G52A G68U	0.653
G52A G68C	0.744
G51C C62G	0.528
G51C C62U	0.668
G52A U59A A69C	0.571
G51C C55G C62A	≤ 0.5
G52A U54C	0.589
G50A G51U	0.664
G50A G51C	0.585
G52C U54C	0.608
G52A A65U	0.631
G52A A65G	0.86
G50U A65G A70C	0.59
G51A A57G A65G C66U	≤ 0.5
G52C A65C A70G	0.515
G50U C62U A69C	0.661
C49G C66U	0.781
C49G C66G	0.647
U53A C61A	0.509
U53A C61G	≤ 0.5
U53A G67U G68A	≤ 0.5

Variant	yeast fitness
G51C U64C	0.941
G52A U64C	0.789
G50A G67C	0.743
G50A G67A	0.818
G51A C55G G68C	≤ 0.5
G52A C60G	≤ 0.5
G52A C60A	0.696
G50A A69U	1
U53A G63A	0.618
C49G G50A A57C	≤ 0.5
C49G G63C	0.967
C49G G63A	0.86
C49U U53C	0.691
G52A U53A C66U	≤ 0.5
C49U U54C C55G	0.548
G51A C62G C66U	≤ 0.5
G50A C55A	0.702
G51A G67U	0.709
G51A G67C	0.857
G51A G67A	0.872
C49U A57C	0.78
C49U G63C G67C	0.53
U53G C66A	≤ 0.5
